Measurements published in ChEMBL document CHEMBL1143996, “Toward the development of chemoprevention agents (III): synthesis and anti-inflammatory activities of a new class of 5-glycylamino-2-substituted-phenyl-1,3-dioxacycloalkanes” (Bioorg Med Chem, 2008).

Legend:
Mus musculus [1] = experiment: Toxicity assessed as tail bleeding in Kunming mouse at 200 mg/kg, po after 60 mins; format: organism-based; set-up: dose 200 mg/kg, route oral; conditions: in vivo, 1 h
Summary of the method: (§1)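 Male mice (18–22 g) given a single oral dose, normal saline vehicle, n = 10. At set times after dosing, mouse restrained in a tube holder with tail protruding and a 2-mm tail cut made. Blood wiped away every 30 s until bleeding stopped; bleeding time recorded in s and compared with pre-dose values.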

Mus musculus [2] = experiment: Toxicity assessed as tail bleeding in Kunming mouse at 200 mg/kg, po after 30 mins; format: organism-based; set-up: dose 200 mg/kg, route oral; conditions: in vivo, 0.5 h; summary of the method: as §1
Mus musculus [3] = experiment: Toxicity assessed as tail bleeding in Kunming mouse at 200 mg/kg, po after 5 mins; format: organism-based; set-up: dose 200 mg/kg, route oral; conditions: in vivo; summary of the method: as §1
Mus musculus [4] = experiment: Toxicity assessed as tail bleeding in Kunming mouse at 200 mg/kg, po after 15 mins; format: organism-based; set-up: dose 200 mg/kg, route oral; conditions: in vivo, 0.25 h; summary of the method: as §1
Mus musculus [5] = experiment: Antiinflammatory activity in Kunming mouse assessed as inhibition of xylene-induced ear edema at 20 mg/kg, po; format: functional
Mus musculus [6] = experiment: Antiinflammatory activity in Kunming mouse assessed as inhibition of xylene-induced ear edema at 30 mg/kg, po; format: functional
Summary of the method: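 Male Kunming mice, 12 per group (tables give n = 11), dosed orally by gavage as a suspension in 0.5% carboxymethyl cellulose; CMC alone as vehicle control. After 30 min, 0.03 mL xylene applied to both surfaces of the right ear, with the left ear as control.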

Compound | Time (Mus musculus [1]) [min] | Time (Mus musculus [2]) [min] | Time (Mus musculus [3]) [min] | Time (Mus musculus [4]) [min] | inhibition in vivo at 20 mg/kg (Mus musculus [5]) [%] | inhibition in vivo at 30 mg/kg (Mus musculus [6]) [%]
C[C@H]1O[C@@H](c2ccccc2)OC[C@H]1NC(=O)CN | 2.03 | 2.01 | 2.02 | 2 | – | –
C[C@H]1O[C@@H](c2cccc([N+](=O)[O-])c2)OC[C@H]1NC(=O)CN | 2 | 1.98 | 2.01 | 2.01 | – | –
NCC(=O)N[C@H]1CCO[C@@H](c2ccc(Cl)cc2)OC1 | 2 | 2.01 | 1.99 | 2.01 | – | –
C[C@H]1O[C@@H](c2ccc([N+](=O)[O-])cc2)OC[C@H]1N | – | – | – | – | 78.5 | –
C[C@H]1O[C@@H](c2ccc([N+](=O)[O-])cc2)OC[C@H]1NC(=O)CN | 2.01 | 1.98 | 2 | 2.02 | – | –
NCC(=O)N[C@H]1CCO[C@H](c2ccc([N+](=O)[O-])cc2)OC1 | 1.99 | 2 | 2.01 | 2.01 | – | –
NCC(=O)N[C@H]1CCO[C@H](c2cccc([N+](=O)[O-])c2)OC1 | 2.02 | 2 | 2.02 | 2 | – | –
NCC(=O)N[C@H]1CO[C@@H](c2ccccc2)OC1 | 2.01 | 2.02 | 2 | 2 | – | –
NCC(=O)N[C@H]1CO[C@@H](c2ccc([N+](=O)[O-])cc2)OC1 | 2.02 | 2.04 | 2.02 | 2.01 | – | –
NCC(=O)N[C@H]1CO[C@@H](c2ccc(Cl)cc2)OC1 | 2 | 2 | 2.01 | 2.01 | – | –
C[C@H]1O[C@@H](c2ccc(Cl)cc2)OC[C@H]1NC(=O)CN | 2.01 | 2 | 2.04 | 2.01 | – | –
C[C@H]1O[C@@H](c2ccc(Cl)cc2)OC[C@H]1N | – | – | – | – | 66.7 | –
Cc1ccc([C@H]2OC[C@@H](NC(=O)CN)[C@@H](C)O2)cc1 | 2 | 2.02 | 2 | 2.04 | – | –
NCC(=O)N[C@H]1CCO[C@H](c2ccc(Cl)cc2)OC1 | 1.99 | 2 | 2.02 | 1.99 | – | –
NCC(=O)N[C@H]1CO[C@@H](c2cccc([N+](=O)[O-])c2)OC1 | 2.02 | 2.04 | 2 | 2 | – | –
NCC(=O)N[C@H]1CCO[C@@H](c2ccc([N+](=O)[O-])cc2)OC1 | 1.99 | 2 | 2 | 2.05 | – | –
Cc1ccc([C@H]2OC[C@@H](NC(=O)CN)CO2)cc1 | 2 | 1.99 | 2 | 2 | – | –
NCC(=O)N[C@H]1CCO[C@@H](c2cccc([N+](=O)[O-])c2)OC1 | 1.99 | 2.05 | 1.99 | 1.99 | – | –
CC(=O)Oc1ccccc1C(=O)O [ASPIRIN] | – | – | – | – | – | 40.7
